The record followed here is ChEMBL document CHEMBL3526116, “Toxicological evaluation of acyl glucuronides of nonsteroidal anti-inflammatory drugs using human embryonic kidney 293 cells stably expressing human UDP-glucuronosyltransferase and human hepatocytes” (Drug Metab Dispos, 2011).

In series [1] the test system is HEK293. The experiment in a line: Cytotoxicity against HEK293 cells expressing UGT1A3 assessed as decrease in cell viability at 1 mM measured at 24 hrs by MTT assay. It counts as ADME, cell-based. To be noted: human, hek293, 24 h, 1000 µM.
The subject of series [2] is HEK293. The experiment in a line: Genotoxicity in HEK293 cells expressing UGT1A3 assessed as DNA strand breaks at 0.1 mM after 24 hrs by comet assay. It counts as toxicity, cell-based. Particulars: human, hek293, 24 h, 100 µM; call rule not given here. The method in brief: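 HEK293 cells stably expressing UGT1A3, seeded 24 h before treatment and exposed 24 h in 0.5% FBS DMEM (vehicle 0.1% DMSO). Alkaline comet assay: low-melting agarose embedding, lysis pH 10 for 1 h at 4°C, 30 min unwinding in NaOH/EDTA, electrophoresis 300 mA for 20 min, ethidium bromide stain. Tail extent moment scored on 150-180 cells over more than 3 experiments, median (IQR).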

Series [3] concerns HEK293. Description: Cytotoxicity against HEK293 cells expressing UGT1A4 assessed as decrease in cell viability at 1 mM measured at 24 hrs by MTT assay. It counts as ADME, cell-based. Particulars: human, hek293, 24 h, 1000 µM. (Formazan colour is commonly taken as a measure of viable cells.)
The subject of series [4] is HEK293. The experiment in a line: Cytotoxicity against HEK293 cells expressing UGT assessed as decrease in cell viability at 1 mM measured up to 72 hrs by MTT assay. It counts as ADME, cell-based. To be noted: human, hek293, 72 h, 1000 µM. The method in brief:
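Mock and UGT1A3/UGT1A4 stable HEK293 cells given drug for up to 72 h; viability measured by WST-8-based MTT assay.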

The test system of series [5] is HEK293. The experiment in a line: Genotoxicity in HEK293 cells expressing UGT1A3 assessed as DNA strand breaks at 1 mM after 24 hrs by comet assay. It counts as toxicity, cell-based. Particulars: human, hek293, 24 h, 1000 µM. The method in brief: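 Alkaline comet assay: HEK/UGT1A3 cells seeded 24 h before, treated 24 h in DMEM with 0.5% FBS (vehicle 0.1% DMSO; MMS 0.1 mM positive control). Cells embedded in LMP agarose, lysed 1 h at 4°C at pH 10, unwound 30 min in NaOH/EDTA, electrophoresed 300 mA 20 min, ethidium-stained; tail moment scored on 150-180 comets over >3 experiments, median (IQR).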

Series [6] has as its system Hepatocyte. Description: Cytotoxicity against human hepatocytes assessed as decrease in cell viability by measuring intracellular ATP content at 1 mM measured at 6 hrs by CellTiter-Glo luminescent assay in absence of acyl glucuronidation inhibitor (-)-borneol. Particulars: 1000 µM. It is filed as cell-based. The method in brief:
(§1)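 Human hepatocytes (pooled, cryopreserved), 2 × 10^4 cells/well on collagen in HCM with 0.5% FBS and 10 nM estradiol; 30-min preincubation ± 1 mM (-)-borneol, then drug 6 h. Intracellular ATP measured by CellTiter-Glo luminescence, percent of control cells. Triplicates, mean ± SD.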
For orientation: Cellular ATP, detected with luciferase, serves as a proxy for viable cell number.

Series [7] deals with HEK293. Description: Cytotoxicity against HEK293 cells expressing UGT1A4 assessed as decrease in cell viability at 1 mM by MTT assay. It is filed as ADME, cell-based. To be noted: human, hek293, 1000 µM; TDE = time-dependent effect.
Series [8] relates to HEK293. The experiment in a line: Cytotoxicity against HEK293 cells expressing UGT1A4 assessed as decrease in cell viability by measuring intracellular ATP content at 1 mM by CellTiter-Glo luminescent assay. It is filed as ADME, cell-based. To be noted: human, hek293, 1000 µM; TDE = time-dependent effect. The method in brief: (§2)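 UGT1A3 or UGT1A4 stable HEK293 cells, 2 x 10^4 cells/well in 0.1 mL DMEM with 0.5% FBS, drug for 6, 12 or 24 h. Viability from intracellular ATP via CellTiter-Glo luminescence, expressed as percent of control cells. Mean ± SD of triplicates.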

The subject of series [9] is HEK293. Description: Cytotoxicity against mock transfected HEK293 cells assessed as decrease in cell viability at 1 mM by MTT assay. To be noted: human, hek293, 1000 µM; TDE = time-dependent effect. It is filed as cell-based.
The test system of series [10] is HEK293. The experiment in a line: Cytotoxicity against mock transfected HEK293 cells assessed as decrease in cell viability by measuring intracellular ATP content at 1 mM by CellTiter-Glo luminescent assay. It counts as cell-based. Particulars: human, hek293, 1000 µM; TDE = time-dependent effect. The procedure, abridged:
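Mock-transfected HEK293 cells seeded at 2 x 10^4 cells/well in DMEM with 0.5% FBS, drug added at once and incubated 6, 12 or 24 h. Viability read either by WST-8 (CCK-8) formazan absorbance at 450 nm or by intracellular ATP luminescence (CellTiter-Glo), as percent of control cells; mean ± SD of triplicates. Final DMSO ≤0.1%.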

Series [11] concerns Hepatocyte. Description: Cytotoxicity against human hepatocytes assessed as decrease in cell viability by measuring intracellular ATP content at 1 mM measured at 6 hrs by CellTiter-Glo luminescent assay in presence of acyl glucuronidation inhibitor (-)-borneol. It is filed as cell-based. Particulars: 1000 µM. The procedure, abridged: as §1
In series [12] the test system is Hepatocyte. The experiment in a line: Cytotoxicity against human hepatocytes assessed as decrease in cell viability at 1 mM measured at 6 hrs […] in presence of acyl glucuronidation inhibitor (-)-borneol. It counts as cell-based. Particulars: 1000 µM.
Series [13] relates to Hepatocyte. Description: Cellular uptake in human hepatocytes at 1 mM measured at 6 hrs by LC-MS/MS analysis in presence of acyl glucuronidation inhibitor (-)-borneol. It counts as ADME, cell-based. To be noted: 1000 µM. The procedure, abridged:
(§3)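 Cryopreserved pooled human hepatocytes on collagen-coated wells, 2 × 10^5 cells/well in HCM medium with 0.5% FBS, preincubated 30 min with or without 1 mM (-)-borneol, then drug for 6 h; DMSO ≤0.2% final. Parent drug in cell fraction measured by LC-MS/MS after methanol/acetic acid extraction. Mean ± SD of triplicates.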

The test system of series [14] is Hepatocyte. Description: Cellular uptake in human hepatocytes at 1 mM measured at 6 hrs by LC-MS/MS analysis in absence of acyl glucuronidation inhibitor (-)-borneol. It is filed as ADME, cell-based. Particulars: 1000 µM. The procedure, abridged:
as §3

The subject of series [15] is HEK293. The experiment in a line: Cytotoxicity against HEK293 cells expressing UGT1A3 assessed as decrease in cell viability at 1 mM by MTT assay. It is filed as ADME, cell-based. Particulars: human, hek293, 1000 µM; TDE = time-dependent effect.
For series [16], the system named is HEK293. Description: Cytotoxicity against HEK293 cells expressing UGT1A3 assessed as decrease in cell viability by measuring intracellular ATP content at 1 mM by CellTiter-Glo luminescent assay. It is filed as ADME, cell-based. To be noted: human, hek293, 1000 µM; TDE = time-dependent effect. The method in brief:
as §2

Series [17] concerns HEK293. Description: Cytotoxicity against HEK293 cells expressing UGT assessed as LDH leakage at 1 mM after 6 to 24 hrs by spectrophotometric analysis relative to total cell LDH level. It is filed as ADME, cell-based. Particulars: human, hek293, 1000 µM. The method in brief:
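Stable UGT-expressing or mock HEK293 lines in DMEM with 0.5% FBS, 2 x 10^4 cells/well, drug for 6, 12 or 24 h. LDH released into medium read at 490 nm (690 nm reference); percentage calculated against maximum release from control cells lysed with 1% Triton X-100.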
In general terms: LDH leaks from cells whose membrane has failed.

As for `COc1c(C)c2c(c(O)c1C/C=C(\C)CCC(=O)O)C(=O)OC2` [MYCOPHENOLIC ACID], the Activity entry with HEK293 [1] is “Non-toxic”.

On to `CC1=C(CC(=O)O)c2cc(F)ccc2/C1=C\c1ccc([S+](C)[O-])cc1` (centres undefined), for which, in the series with HEK293 [1], the Activity entry was “Non-toxic”.

As to `COS(C)(=O)=O` [METHANESULFONIC ACID METHYL ESTER], the Activity entry in the series with HEK293 [2] is “Toxic”.

On to `CC(C)(Oc1ccc(Cl)cc1)C(=O)O` [CLOFIBRIC ACID], for which the Activity result in the series with HEK293 [3] was “Non-toxic”; in the series with HEK293 [4], “Non-toxic”; in the series with HEK293 [5], “Toxic”; in the series with HEK293 [1], “Non-toxic”.

For `COc1ccc2c(c1)c(CC(=O)O)c(C)n2C(=O)c1ccc(Cl)cc1` [INDOMETHACIN], the Activity entry in the series with HEK293 [1] is listed as “Non-toxic”.

Consider `CC(C(=O)O)c1ccc(-c2ccccc2)c(F)c1` (centres undefined) [FLURBIPROFEN], for which, in the series with HEK293 [1], the Activity entry is “Non-toxic”.

On to `NS(=O)(=O)c1cc(C(=O)O)c(NCc2ccco2)cc1Cl` [FUROSEMIDE], for which the Activity entry with HEK293 [1] is recorded as “Non-toxic”.

`COc1ccc2cc([C@H](C)C(=O)O)ccc2c1` [NAPROXEN]: the Activity result in the series on Hepatocyte [6] is on record as “Toxic”; with HEK293 [7] it was “tde”; with HEK293 [8], “tde”; in the series on HEK293 [9] it was “tde”; in the series on HEK293 [10] it was “tde”; with HEK293 [4], “Non-toxic”. Moreover, the Activity entry was “Toxic” in the series with Hepatocyte [11]; “Toxic” in the series on Hepatocyte [12]; “Non-toxic” in the series on HEK293 [5]; “tde” in the series on HEK293 [15]; “tde” in the series on HEK293 [16]; less than 5.4% in the series with HEK293 [17]. Moreover, the Drug uptake entry in the series on Hepatocyte [13] and in the series with Hepatocyte [14] was “Active” throughout.
